# Screening data (PubChem)
# Shown are actives, neighbours in structure and some others; about 1.7% of the full set was active somewhere.
# CSN inh: inhibitors of human CSN-mediated cullin deneddylation; Q92905; Purified CSN, SCF-Nedd8-OG deneddylation, fluorescence polarization; inhibition, % at 12.5 µM; actives 0.38% (n = 360,000);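 active means pattern-corrected inhibition above about 35%, with an unprinted fluorescence ratio check between 0.5 and 1.5, limit read from the data, passing the limit was not always enough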;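 further: 0% = enzyme with substrate and 100% = substrate without enzyme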
# Target sequence (Q92905 whole entry, looked up, one chain of several): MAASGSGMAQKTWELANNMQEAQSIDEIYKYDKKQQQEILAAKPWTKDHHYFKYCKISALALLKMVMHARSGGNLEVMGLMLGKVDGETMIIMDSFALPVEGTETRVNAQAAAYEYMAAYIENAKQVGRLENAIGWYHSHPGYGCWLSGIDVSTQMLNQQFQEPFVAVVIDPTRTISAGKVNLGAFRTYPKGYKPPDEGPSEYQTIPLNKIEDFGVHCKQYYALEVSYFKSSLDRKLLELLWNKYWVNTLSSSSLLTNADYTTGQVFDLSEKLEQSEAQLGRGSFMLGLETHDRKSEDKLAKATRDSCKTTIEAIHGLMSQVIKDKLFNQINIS
#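 Material: purified human Csn5 enzyme expressed in HEK293T cells / Medium: Tris buffer pH 7.5, NaCl, DTT, Tween-20, trehalose, ovalbumin / Compound dosing: 12.5 µM single point / Schedule: 90 min incubation of compound, enzyme and substrate at room temperature / Signal: fluorescence polarization of the substrate / Control set: no-enzyme wells high, enzyme-with-substrate wells low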
# IDE act: activators of human insulin-degrading enzyme in cells; P14735; HEK cells, FAbeta-B cleavage, fluorescence polarization; 0% vehicle, 100% cell-free pure enzyme wells; activation, % at 5.96 µM; actives 0.073% (n = 340,000);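 active means activation above the mean of all tested compounds plus 3 SD, set per screening campaign, cut at about 17% in these data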
# IDE inh: inhibits human insulin-degrading enzyme in HEK cells; P14735; actives 0.41% (n = 320,000); FAbetaB cleavage, fluorescence polarization; inhibition, % at 5.59 µM;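 active means percent inhibition above the average of all tested compounds plus 3 SD, set per screening campaign, cut at about 16% in these data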;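 further: IDE supplied by intact live HEK cells; FP after avidin binding of uncleaved biotin substrate so inhibition keeps polarization high; 0% = DMSO wells and 100% = 60 µM reference IDE inhibitor Ii1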
# TPT1 inh: inhibitors of Candida albicans tRNA 2'-phosphotransferase TPT1; recombinant caTPT1, FP RNA substrate dephosphorylation; inhibition, % at 5 µM; actives 0.81% (n = 300,000); AID 1962;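 active means inhibition above the mean of all tested compounds plus 3 SD, set per screening campaign, cut at about 24% in these data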;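 further: plate controls were DMSO alone for no effect and ferristatin control at 100 nM for full effect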
# HNF4A DNA FP: change in binding of human HNF4 alpha to DNA; HNF4a-FITC DNA binding, fluorescence polarization, 1 h; P41235; actives 0.3% (n = 360,000); activity change, % at 10 µM; AID 1224865; in the data active means activity change above about 30%, passing the limit was not always enough
# TbMetRS inhib: Trypanosoma brucei MetRS inhibition; inhibition, % at 11.9 µM; actives 0.4% (n = 360,000); purified T. brucei MetRS, ATP depletion, Kinase-Glo luminescence;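 active means inhibition above a per-plate cutoff of the control wells' mean inhibition plus 3 SD, cut at about 5.5% in these data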;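 further: 0% = DMSO wells median and 100% = median of wells with control inhibitor compound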
#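 Dosing: 11.9 µM compound single dose, 0.9% DMSO; Assay system: purified T. brucei MetRS enzyme; Measured by: Kinase-Glo luciferase luminescence reporting remaining unconsumed ATP; Schedule: 15 min plus 2 h at 25 °C.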
# An asterisk follows results filed as active; . = not tested or not shown.
SMILES,CSN inh,IDE act,IDE inh,TPT1 inh,HNF4A DNA FP,TbMetRS inhib
CC[C@@H]1[C@H]2CCCC(=O)N3CC[C@@H](C[C@@H]1Nc1ccccc1)[C@@H]23,4,0,-5,3,2,0
O=[N+]([O-])c1ccc(COc2ccc(-c3[nH]ncc3-c3ccccc3)c(O)c2)cc1,-6,9,-1,-3,-1,0
CS(=O)(=O)N1CCN(c2ccc([N+](=O)[O-])c(NCc3ccc(Cl)cc3)c2)CC1,76*,5,3,-3,33,-1
O=C1CC2(CCCC2)CC(=O)N1c1ccccc1,1,30*,-1,0,1,0
CC(O)CNCc1ccccc1C(F)(F)F (stereo not given),-4,3,1,-1,4,0
O=C(NCc1ccccc1Cl)c1csc([C@@H]2C[C@H](O)[C@@H](CO)O2)n1,0,.,.,.,2,0
O=C(CSc1nc(O)cc(=O)n1-c1ccc(Cl)c(Cl)c1)Nc1ccc(Cl)cc1Cl,-5,-3,1,2,6,0
CCCCn1c(O)c(N=Nc2ccccc2O)c2ccccc21,13,-16,13,.,84*,0
C#CCOCCOCCOCCNc1nc(N2CCN(C(=O)CCCCCCCCCCNC(=O)Cn3cc(CCCCCN)nn3)CC2)nc(N2CCN(C(=O)CCCCCCCCCCNC(=O)[C@H](CO)n3cc(CCCCCN)nn3)CC2)n1,22,9,4,-3,38*,0
O=C1C=C(c2cccc3c2sc2ccccc23)C[C@@H](c2ccc(Cl)cc2)C1,1,23*,6,.,3,0
CC(C)(C)OC(=O)NCc1ccc(NC(=O)c2nc[nH]c2C(=O)NCCCCCCNC(=O)c2[nH]cnc2C(=O)Nc2ccc(CNC(=O)OC(C)(C)C)cc2)cc1,17,5,-2,.,46*,0
Cc1cccc(N2CCN(C(=O)c3ccc4nccnc4c3)CC2C)c1 (stereo not given),3,1,2,.,3,0
c1ccc2c(CN3CCOCC3)c3ccccc3c(CN3CCOCC3)c2c1,-4,0,3,-7,32*,0
CC(=O)OC[C@@H]1CN(Cc2ccccc2)C[C@H](n2cnc3c(NCC(C)C)ncnc32)O1,7,.,.,.,2,0
COc1ccc(-c2csc(-n3ncc(-c4ccccn4)c3N)n2)cc1,1,2,5,0,28*,0
CC1CC(=O)N(CCc2ccccc2)C(=O)C1,1,5,.,.,4,-1
CCCOC(=O)C1=C(C)NC2=C(C(=O)C(C(=O)OC)C(C)C2)C1c1ccc(N(CC)CC)cc1 (stereo not given),-2,1,4,-2,0,0
O=C1COc2ccc(C(=O)COC(=O)c3ccc(Cl)cc3[N+](=O)[O-])cc2N1,77*,5,1,-2,1,0
CC(=O)NS(=O)(=O)c1ccc(NC(=S)NC(=O)c2ccco2)cc1,93*,-3,-3,-5,14,0
O=C(Cc1ccc(Br)cc1)Nc1nc2ccccc2[nH]1,0,3,-4,3,4,5
Cn1nc(C(C)(C)C)cc1C(=O)N1CCCC(c2cc(C(=O)Nc3ccccc3Cl)no2)C1 (stereo not given),3,.,.,.,2,0
COc1ccccc1C(=O)NCC1(c2ccccc2)CCCC1,8,1,5,-2,-1,0
COc1ccc(NC(=O)CCc2nnc3ccc(NCc4ccco4)nn23)cc1,0,1,5,-2,1,0
O=S(=O)(c1ccc(F)cc1)N1CCc2ccccc21,48*,-3,5,-1,76*,-1
COc1ccc(N=C2NC(=O)S/C2=C\c2ccc(N(C)C)cc2)cc1,13,-25,30*,7,21,-1
SMILES,CSN inh,IDE act,IDE inh,TPT1 inh,HNF4A DNA FP,TbMetRS inhib
Cc1ccc(N=C2NC(=O)/C(=C/c3cccn3C)S2)cc1C,1,.,-2,7,3,0
COc1ccc(-c2ccc3c(c2)S(=O)(=O)c2cccc(C(=O)N4CCN(c5c(Cl)cncc5Cl)CC4)c2C3=O)cc1OC,21,4,-4,.,42*,0
CCCCNC(=S)N1CCN(c2nc3ccccc3s2)CC1,-3,-9,19*,0,2,-1
CCO/C(C)=N/Oc1cncnc1,-1,.,.,.,2,0
CCN1CCc2c(sc(NC(=O)c3ccc(S(=O)(=O)N(C)CC4CCCO4)cc3)c2C(N)=O)C1 (stereo not given),-4,5,2,9,2,0
Cc1cc(C)n(CCC(=O)Nc2ccc3c(c2)OCCO3)n1,-4,3,4,0,1,0
COc1ccc(O)c(/C=N/Nc2nc3ccccc3[nH]2)c1,1,1,4,-3,-2,0
COC(=O)C1=C(O)/C(=C\c2ccc(CNC(=O)C(=O)Nc3ccc(C)cc3)o2)N=C1C,36*,-5,-2,-4,0,-1
Cc1ccc(CC(=O)Nc2cccc(S(=O)(=O)N3CCOCC3)c2)cc1,-5,0,-4,-1,0,3
Cc1cccc(C)c1NC(=O)C1(C)CSCC(=O)N1Cc1ccco1 (stereo not given),94*,.,.,.,40*,0
Cn1nc(C(F)(F)F)c(-c2ccc(F)cc2)c1NC(=O)c1ccco1,-4,5,5,1,-3,0
O=[N+]([O-])c1ccc(N/N=C/c2ccc(OCc3cccc4ccccc34)cc2)nc1,70*,4,-1,14,35*,-1
CCOc1ccc(NC(=O)C2CCN(C(=O)C3CC(=O)N(c4ccc(C)cc4)C3)CC2)cc1 (stereo not given),2,-4,3,-2,-1,0
Cn1nc(-c2ccc(C(=O)Nc3ccc(F)cc3)cc2)c2ccccc2c1=O,44*,.,4,-1,1,0
Cc1cc(Cl)c(OCCCn2ccnc2)c(Br)c1,-1,-1,13,-3,2,0
COC(=O)[C@@]12C[C@@H](CC(=O)N3CCC(c4ccccc4)CC3)C(=O)N(Cc3ccco3)C1=CCC(C)(C)C2,121*,.,.,.,4,0
O=C(NCc1ccco1)c1cccc2c1C(=O)c1ccc(N3CCC(N4CCCCC4)CC3)cc1S2(=O)=O,39*,.,.,.,53,-1
Cc1cccc2sc(N(CCCN(C)C)C(=O)c3nc4ccccc4s3)nc12,8,5,3,-4,13,0
CN1\C(=C/C=C/C=C/C=[N+](C)C)C(C)(C)c2ccccc21,120,-82,.,.,102*,-1
COc1ccc(C(=O)/C=C/Nc2ccc([N+](=O)[O-])cc2C)c(OC)c1,8,7,-4,4,19,0
COc1ccc(NC(=O)CN(C)S(=O)(=O)c2ccc3c(c2)CC(C)N3C(C)=O)cc1OC (stereo not given),0,1,3,0,-4,0
